Key:
[1] = Half life of compound when water is added (0.15u) in pH 7.4 phosphate buffer (0.05 M) at 37 degree C; assay type: ADME
Outline: (§1)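 Chemical stability: compound added from freshly prepared 8 mM DMSO stock into 0.05 M phosphate buffer (μ = 0.15), pH 7.4, at 37 °C. Samples drawn at intervals and injected directly onto reversed-phase HPLC with UV detection. Buffer pH checked before and after. Disappearance followed first-order kinetics, giving apparent rate constants. Half-life in minutes.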

[2] = Second order oxidation rate constant determined by using Ferricyanide; assay type: ADME
Outline: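 Oxidation by ferricyanide under pseudo-first-order conditions, with Fe(CN)6^3- in large excess over the dihydro carrier and pH held constant. Pseudo-first-order rates were measured at several ferricyanide concentrations, and the second-order oxidation rate constant (Ko) was derived from them.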

[3] = Half life of compound (0.15u) in pH 7.4 phosphate buffer (0.05 M) at 37 degree C; assay type: ADME; outline: as §1
[4] = Stability in aqueous buffer at pH 7.4; assay type: physicochemical; outline: as §1
[5] = Dissociation constant of the compound; assay type: physicochemical
[6] = Partition coefficient (logP); assay type: physicochemical; conditions: octanol/water
[7] = test system: Homo sapiens; assay: Concentration of compound in human brain tissues after intravenous administration of 2 g dose; assay type: ADME, organism-based; conditions: in vivo
[8] = test system: Homo sapiens; assay: Concentration of compound in human blood tissues after intravenous administration of 2 g dose; assay type: ADME, organism-based

Compound	half-life [1]	Ko [2]	half-life [3]	other results
CN1C=CCC(C(=O)NCC(OC(=O)C2N3C(=O)[C@@H](NC(=O)Cc4ccccc4)[C@H]3SC2(C)C)c2ccccc2)=C1 (stereo partly specified)	–	15.85 M⁻¹ s⁻¹	0.587 h	–
CN1C=C(C(=O)NCCOC(=O)C2N3C(=O)[C@@H](NC(=O)Cc4ccccc4)[C@H]3SC2(C)C)c2ccccc2C1 (stereo partly specified)	–	–	16.5 h	–
CC1(C)S[C@@H]2[C@H](NC(=O)Cc3ccccc3)C(=O)N2C1C(=O)OCCO (stereo partly specified)	–	–	7.27 h	k [4]: 0.0016 min⁻¹
CN1C=CCC(C(=O)OCCOC(=O)C2N3C(=O)[C@@H](NC(=O)Cc4ccccc4)[C@H]3SC2(C)C)=C1 (stereo partly specified)	7.38 h	1.552 M⁻¹ s⁻¹	1.93 h	–
CN1C=CCC(C(=O)NCCOC(=O)C2N3C(=O)[C@@H](NC(=O)Cc4ccccc4)[C@H]3SC2(C)C)=C1 (stereo partly specified)	2.47 h	26.08 M⁻¹ s⁻¹	0.213 h	–
CN1C=CCC(C(=O)OCOC(=O)C2N3C(=O)[C@@H](NC(=O)Cc4ccccc4)[C@H]3SC2(C)C)=C1 (stereo partly specified)	2.26 h	0.53 M⁻¹ s⁻¹	1.55 h	–
CC(CNC(=O)C1=CN(C)C=CC1)OC(=O)C1N2C(=O)[C@@H](NC(=O)Cc3ccccc3)[C@H]2SC1(C)C (stereo partly specified)	–	11.94 M⁻¹ s⁻¹	0.43 h	–
CC1(C)S[C@@H]2[C@H](NC(=O)Cc3ccccc3)C(=O)N2[C@H]1C(=O)O [PENICILLIN G]	–	–	–	pKa [5]: 2.6; logP [6]: 1.76; Concentration [7]: 320 ng/mL; Concentration [8]: 7500 ng/mL

The next lines start with results.

half-life [1]	Compound	Ko [2]	half-life [3]	other results
4.47 h	C[n+]1cccc(C(=O)NCC(OC(=O)C2N3C(=O)[C@@H](NC(=O)Cc4ccccc4)[C@H]3SC2(C)C)c2ccccc2)c1.[I-] (stereo partly specified)	–	–	–
6.06 h	CC(CNC(=O)c1ccc[n+](C)c1)OC(=O)C1N2C(=O)[C@@H](NC(=O)Cc3ccccc3)[C@H]2SC1(C)C.[I-] (stereo partly specified)	–	–	–
0.615 h	C[n+]1cccc(C(=O)OCCOC(=O)C2N3C(=O)[C@@H](NC(=O)Cc4ccccc4)[C@H]3SC2(C)C)c1.[I-] (stereo partly specified)	–	–	–
0.045 h	C[n+]1cccc(C(=O)OCOC(=O)C2N3C(=O)[C@@H](NC(=O)Cc4ccccc4)[C@H]3SC2(C)C)c1.[I-] (stereo partly specified)	–	–	–
6.29 h	C[n+]1cc(C(=O)NCCOC(=O)C2N3C(=O)[C@@H](NC(=O)Cc4ccccc4)[C@H]3SC2(C)C)c2ccccc2c1.[I-] (stereo partly specified)	–	–	–
3.26 h	C[n+]1cccc(C(=O)NCCOC(=O)C2N3C(=O)[C@@H](NC(=O)Cc4ccccc4)[C@H]3SC2(C)C)c1.[I-] (stereo partly specified)	–	–	–

Reference: ChEMBL document CHEMBL1124695, “Brain-specific chemical delivery systems for beta-lactam antibiotics. Synthesis and properties of some dihydropyridine and dihydroiosquinoline derivatives of benzylpenicillin” (J Med Chem, 1989)
